Compound activity deposited in PubChem by several laboratories.
MEKK2mut PB1 HTS: signal of MEK5 binding to mutant human MEKK2 PB1 domain; bead flow cytometry, Alexa488-MEK5 binding to MEKK2 mutant; percent response, % at 10 µM; 0.35% of 290,000 active; AID 1530; in the data active means percent response above about 24%, passing the limit was not always enough
ATG4B inh: ATG4B (human) cysteine protease inhibition; 0.51% of 340,000 active; ATG4B cleavage of LC3-PLA2, NBD-HPC fluorescence, 1 h; inhibition, % at 8.33 µM; in the data active means inhibition above about 40%
MEKK3 PB1 HTS: MEKK3-MEK5 PB1 interaction, increase or decrease; bead-based flow cytometry, Alexa488-MEK5 binding to MEKK3; actives lie on both sides; 0 = blocked by unlabeled MEK5, 100 = vehicle; binding response (% of control), % at 10 µM; 1.4% of 290,000 active; AID 1529;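 active means binding response more than 3 SD above or below the average of its plate-row segment, actives on both sides; inconclusive means wells at one plate position flagged as instrument error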;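 further: Alexa488 bead fluorescence after subtracting the streptavidin-only scavenger bead signal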
Target sequence (Q99759 whole entry, looked up): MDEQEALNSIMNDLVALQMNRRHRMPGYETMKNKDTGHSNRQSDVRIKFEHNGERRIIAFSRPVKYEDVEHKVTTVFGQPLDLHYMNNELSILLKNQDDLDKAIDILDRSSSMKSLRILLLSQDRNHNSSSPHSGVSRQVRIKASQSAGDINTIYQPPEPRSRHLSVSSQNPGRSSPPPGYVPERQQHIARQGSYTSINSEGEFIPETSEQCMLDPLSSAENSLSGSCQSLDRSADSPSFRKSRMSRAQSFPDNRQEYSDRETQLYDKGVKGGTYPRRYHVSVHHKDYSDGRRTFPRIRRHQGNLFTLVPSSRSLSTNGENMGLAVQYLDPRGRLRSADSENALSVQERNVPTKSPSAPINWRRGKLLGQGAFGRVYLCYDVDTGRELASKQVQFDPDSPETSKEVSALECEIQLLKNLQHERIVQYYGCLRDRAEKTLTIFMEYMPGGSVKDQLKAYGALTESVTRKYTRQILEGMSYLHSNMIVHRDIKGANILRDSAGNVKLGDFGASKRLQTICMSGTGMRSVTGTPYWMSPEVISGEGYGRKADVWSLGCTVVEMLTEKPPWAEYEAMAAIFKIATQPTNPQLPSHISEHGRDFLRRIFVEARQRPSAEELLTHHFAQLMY
MEKK2 WT-MEK5: raises or lowers MEK5 binding to wildtype human MEKK2 PB1 domain | Q9Y2U5 | bead flow cytometry, Alexa488-MEK5 binding to MEKK2 WT; actives lie on both sides | binding response (% of control), % at 10 µM | 1.1% of 290,000 active; in the data active means binding response below about 67% or above about 130%; inconclusive means no clear call, values can overlap the other calls; inactive means in between
Dynein transport: dynein cargo transport inhibition; 3617.4 mouse cells, GR-EGFP nuclear translocation imaging; test concentration mostly 20 µM; stimulated with dexamethasone, 1 µM; stronger effect = lower value; z-score, hits read low; 0.47% of 220,000 active; AID 1381;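 active means plate z-score of nuclear minus cytoplasmic receptor signal below a set negative limit, without overly bright fluorescence or cell loss, cut at about -3.5 in these data, passing the limit was not always enough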;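 further: z-score of nuclear minus cytoplasmic ring GR-EGFP intensity difference per well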
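Also added: dexamethasone, 1.0 µM final. Medium: tet-free, stripped-serum medium. Detection: fixed, Hoechst-stained cells imaged at 10x for EGFP. Read-out: nuclear-to-cytoplasmic GR-EGFP distribution per well. Times: induction 48 h, compound 1 h, agonist 30 min.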
Beta2AR agonist: activates human beta-2 adrenergic receptor causing internalization; 0.43% of 340,000 active; Am2.2-beta2AR cells, FAP receptor internalization, flow cytometry; P07550; response, % (concentration not given with the values); AID 504454;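 active means response above a set limit, near 3 SD of response in nonfluorescent compounds, cut at about 42% in these data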
Dynein confirm: dynein cargo transport inhibition, confirmation | shares compounds with Dynein transport | 3617.4 GR-EGFP nuclear translocation imaging, dexamethasone-induced | calls only at 20 µM | 69% of 1,000 active;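 active means inhibition of receptor movement into the nucleus at or above a set limit in both runs, with normal cell brightness and cell count; inconclusive means limit reached in only one run, brightness and count normal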;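 further: dexamethasone at 1 µM final in well for 30 min; nuclear minus cytoplasmic GR-EGFP mean intensity difference in channel 2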
* hit, by the source's call; i = inactive; ? = inconclusive; · = no result shown; + = active, no number. Most compounds without a hit are left out; they make up all but 2.9% or so of the library.

SMILES | MEKK2mut PB1 HTS | ATG4B inh | MEKK3 PB1 HTS | MEKK2 WT-MEK5 | Dynein transport | Beta2AR agonist | Dynein confirm
CNC(=O)COC(=O)c1ccccc1C(=O)c1ccc(Cl)c([N+](=O)[O-])c1 | 0 | 2 | 102 | 102 | -4.3* | 16 | +
Cc1ccsc1C(C(=O)NCc1ccccc1)N(C(=O)c1csnn1)c1ccccc1 (stereo unspecified) | 11 | -6 | 99 | 101 | · | -1 | ·
Cc1ccc(NC(=O)CNCc2cccs2)c(Br)c1 | 9 | 4 | 107 | 106 | · | 5 | ·
N#C/C(=C\c1sc(N2CCOCC2)nc1-c1ccccc1)C(=O)Nc1cccc2ccccc12 | 5 | · | 135* | 92 | -5.6 | · | ?
CCOc1ccc(-n2c(=S)sc3c(=O)[nH]c(SCC(=O)NC(C)CC)nc32)cc1 (stereo unspecified) | 2 | -6 | 103 | 100 | 0.39 | 5 | ·
CCN(CC)C(=O)CSc1nnc(SC(C)C(=O)NC2CC2)s1 (stereo unspecified) | · | -7 | · | · | · | -3 | ·
Cc1nn(Cc2ccccc2)c(=O)n1N(C)c1ncc(C(F)(F)F)cc1Cl | 5 | -4 | 104 | 109 | 0.51 | -6 | ·
O=C(O)CC/C(=N\Nc1ccc([N+](=O)[O-])cc1)c1ccccc1 | -4 | -5 | 102 | 94 | 1.9 | 15 | ·
COCCN(C(=O)CCl)C(C(=O)NC1CCCCC1)c1ccccc1C (stereo unspecified) | -1 | 2 | 122 | 102 | -4.4* | 3 | +
NC(=O)CSc1nc2c(sc(=S)n2-c2ccccc2)c(=O)[nH]1 | 2 | -7 | 101 | 101 | · | 1 | ·
CCCCCC(=O)NC(NC(=S)Nc1ccc(S(N)(=O)=O)cc1)C(Cl)(Cl)Cl (stereo unspecified) | 5 | -14 | 104 | 102 | -1.1 | -12 | ·
Cc1ccnc(NC(=O)c2cccc(NC(=O)CC3SC(N4CCCCC4)=NC3=O)c2)c1 (stereo unspecified) | · | -2 | · | · | · | 0 | ·
CCOC(=O)Cc1csc(NC(=O)CN2CCN(c3ccccc3)CC2)n1 | 3 | -8 | 99 | 103 | · | 5 | ·
CSc1nnc(C)c(/C=C/Nc2ccc(C)cc2)n1 | 19 | -11 | 107 | 102 | -8.3 | 1 | +
COc1ccc(CC(=O)n2[nH]c(=O)cc(C)c2=O)cc1OC | 4 | 0 | 113 | 115 | -5.7* | -1 | ?
CCCCCCCC[n+]1cccc(C(=O)N(CC)CC)c1 | -1 | -13 | 99 | 100 | 0.21 | -6 | ·
O=[N+]([O-])c1c(NCCCO)cc(Sc2ccc(Cl)cc2)c2nonc12 | -1 | -8 | 121 | 100 | -4.7* | 30 | +
CC(=O)Oc1ccc(OC(C)=O)c(SCCCCCCl)c1 | 5 | -6 | 101 | 101 | -4.6* | 5 | +
Cc1cc(Oc2ccc(-c3ccccc3)cc2)n2ncnc2n1 | 4 | -5 | 112 | 108 | -4.7* | 2 | +
CS(=O)c1nc(-c2ccc(Br)cc2)cc(-c2ccccc2)c1C#N (stereo unspecified) | 7 | 7 | 105 | 101 | -4.1* | 99* | +
CC1=C(CO)C(=O)OC([C@@H](C)C2CC[C@H]3C4C[C@H]5O[C@]56[C@@H](O)C=CC(=O)[C@]6(C)C4CC[C@]23C)C1 (stereo partly specified) | 3 | -33 | 105 | 103 | -3.8* | 22 | ?
O=C1Nc2cc(C(=O)NCCCN3CCOCC3)ccc2S/C1=C/c1ccccc1F | 3 | -3 | 105 | 115 | · | -7 | ·
CC(C)CSC1=NSC2=NC(=O)/C(=C\c3cccs3)C(=N)N12 | -1 | -1 | 98 | 96 | -0.39 | 8 | ·
CCOC(=O)C(=Cc1c[nH]c2ccc(S(=O)(=O)N(C)C)cc12)C(=O)OCC | 10 | -2 | 102 | 101 | -4.7* | 19 | +
CCOC(=O)/C(=C\c1cccc(O)c1)c1nc2sc(C)c(C)c2c(=O)[nH]1 | -2 | -13 | 102 | 98 | -4.4* | 12 | +
SMILES | MEKK2mut PB1 HTS | ATG4B inh | MEKK3 PB1 HTS | MEKK2 WT-MEK5 | Dynein transport | Beta2AR agonist | Dynein confirm
O=C(c1ccco1)N1CCN(C(=O)c2cc(-c3ccncc3)nc3ccc(Br)cc23)CC1 | 9 | 4 | 105 | 105 | -0.35 | 5 | ·
CN(C)CCN(C(=O)c1ccc(S(=O)(=O)N2CCc3ccccc32)cc1)c1nc2ccc(F)cc2s1 | 14 | -2 | 102 | 124 | · | -3 | ·
CS(=O)(=O)c1cc([N+](=O)[O-])c(Sc2nc3ccccc3[nH]2)c([N+](=O)[O-])c1 | 2 | -4 | 97 | 100 | -3.6* | 63* | +
COC(=O)c1ccc(N=c2sc(C(=O)OC)cc(=O)n2C)cc1 | 11 | 2 | 113 | 98 | -1.7 | 8 | ·
CCOC(=O)c1c(-c2ccc(C)o2)csc1NC(=O)CSc1nncs1 | 2 | -4 | 101 | 98 | -4* | 9 | i
Cn1cccc1C1Nc2ccccc2NC2=C1C(=O)CC(C)(C)C2 (stereo unspecified) | 5 | -2 | 102 | 102 | -0.49 | 2 | ·
CCCNC(=O)c1nnsc1S(=O)c1ccc(Cl)cc1 (stereo unspecified) | -1 | -3 | 111 | 107 | -4.8* | 50* | +
S=C(NC1CCCCC1)N1CCN(Cc2ccccc2Cl)CC1 | 6 | -10 | 103 | 103 | -0.25 | -18 | ·
CCOC(=O)C1CCN(S(=O)(=O)c2ccccc2[N+](=O)[O-])CC1 | · | -8 | · | · | · | 10 | ·
CCN1CC=C2C(C#N)=C(N)C(C#N)(C#N)C(CCc3ccccc3)C2C1 (stereo unspecified) | -5 | -13 | 99 | 89 | -7.5 | -3 | i
COc1ccc(OCC(=O)N/N=C/c2ccc(N(C)C)cc2)cc1 | -2 | -8 | 101 | 103 | 0.31 | 18 | ·
C=CCOC(=O)C1=C[C@@H](c2ccc(C(F)(F)F)cc2)[C@H](CCCO)[C@@H](OCC)O1 | 4 | 0 | 104 | 105 | -0.88 | 12 | ·
COC(=O)c1c(NC(=O)c2ccccc2)sc2c1CC(C)(C)NC2(C)C | 15 | -4 | 103 | 121 | -0.27 | -11 | ·
Cc1ccc(-n2nnnc2C(Cl)c2nnnn2-c2ccc(C)cc2)cc1 | 1 | -19 | 117 | 106 | -4.2* | 9 | +
Cc1ccc(NC(=O)COc2ccc3c(c2)OCO3)c(C)c1 | · | -18 | · | · | · | -4 | ·
CCOC(=O)C(NC(=O)c1cccc(Cl)c1)(Nc1sc2c(c1C(N)=O)CCC2)C(F)(F)F (stereo unspecified) | 0 | -14 | 114 | 99 | -4.5* | 0 | +
C=CCn1c(SCC(=O)Nc2ccc(OC)cc2)nc2c([nH]c3ccccc32)c1=O | 0 | 1 | 93 | 99 | · | -1 | ·
Cc1ccc(Sc2ccc(NC(=O)CCl)cc2)cc1C | 0 | 13 | 105 | 107 | -4.5* | 8 | +
CCOC(=O)C1C(=O)C=C(/C=C/c2ccc(N(C)C)cc2)CC1c1ccccc1 (stereo unspecified) | 51* | -8 | 129 | 42* | -9.9 | -677 | i
